Laboratory results: ChEMBL document CHEMBL1140935, “Potent and selective inhibitors of breast cancer resistance protein (ABCG2) derived from the p-glycoprotein (ABCB1) modulator tariquidar” (J Med Chem, 2009)
Calls of active or inactive are those of the source. The calls are words filed in the database; no cut-off is given here.

Columns and labels:
[1] = molecular target: T1, Broad substrate specificity ATP-binding cassette transporter ABCG2 (Homo sapiens, UniProt Q9UNQ0); test: Inhibition of ABCG2 overexpressed in human MCF7/Topo cells by flow cytometric-based mitoxantrone efflux assay; assay type: cell-based
T1 sequence (Q9UNQ0 whole entry): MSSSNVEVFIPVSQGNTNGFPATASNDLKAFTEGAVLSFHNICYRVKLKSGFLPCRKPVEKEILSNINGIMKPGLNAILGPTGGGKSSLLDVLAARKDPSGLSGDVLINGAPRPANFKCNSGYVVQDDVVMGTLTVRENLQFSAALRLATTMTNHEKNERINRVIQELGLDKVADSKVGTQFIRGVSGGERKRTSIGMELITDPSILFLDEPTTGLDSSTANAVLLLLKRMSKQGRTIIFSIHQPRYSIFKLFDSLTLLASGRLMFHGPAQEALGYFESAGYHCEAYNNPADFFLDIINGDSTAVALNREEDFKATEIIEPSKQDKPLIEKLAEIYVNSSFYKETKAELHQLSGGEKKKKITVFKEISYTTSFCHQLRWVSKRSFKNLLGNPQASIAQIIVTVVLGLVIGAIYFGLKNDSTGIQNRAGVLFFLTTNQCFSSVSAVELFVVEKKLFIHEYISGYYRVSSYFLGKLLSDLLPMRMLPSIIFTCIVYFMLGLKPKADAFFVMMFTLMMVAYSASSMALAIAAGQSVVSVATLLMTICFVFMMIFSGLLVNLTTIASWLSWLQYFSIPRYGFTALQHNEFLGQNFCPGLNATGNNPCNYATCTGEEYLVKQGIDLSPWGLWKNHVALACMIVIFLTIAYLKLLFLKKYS
Procedure, shortened: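 MCF-7/Topo cells, 1 × 10^6/mL, incubated 30 min at 37 °C/5% CO2 with 20 µM mitoxantrone and graded modulator; washed, 1 h efflux in drug-free medium at 37 °C, PBS resuspension, flow cytometry.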

[2] = molecular target: T2, ATP-dependent translocase ABCB1 (Homo sapiens, UniProt P08183); test: Inhibition of ABCB1 overexpressed in human KBv1 cells by flow cytometric-based calcein-AM efflux assay; assay type: cell-based
T2 sequence (P08183 whole entry): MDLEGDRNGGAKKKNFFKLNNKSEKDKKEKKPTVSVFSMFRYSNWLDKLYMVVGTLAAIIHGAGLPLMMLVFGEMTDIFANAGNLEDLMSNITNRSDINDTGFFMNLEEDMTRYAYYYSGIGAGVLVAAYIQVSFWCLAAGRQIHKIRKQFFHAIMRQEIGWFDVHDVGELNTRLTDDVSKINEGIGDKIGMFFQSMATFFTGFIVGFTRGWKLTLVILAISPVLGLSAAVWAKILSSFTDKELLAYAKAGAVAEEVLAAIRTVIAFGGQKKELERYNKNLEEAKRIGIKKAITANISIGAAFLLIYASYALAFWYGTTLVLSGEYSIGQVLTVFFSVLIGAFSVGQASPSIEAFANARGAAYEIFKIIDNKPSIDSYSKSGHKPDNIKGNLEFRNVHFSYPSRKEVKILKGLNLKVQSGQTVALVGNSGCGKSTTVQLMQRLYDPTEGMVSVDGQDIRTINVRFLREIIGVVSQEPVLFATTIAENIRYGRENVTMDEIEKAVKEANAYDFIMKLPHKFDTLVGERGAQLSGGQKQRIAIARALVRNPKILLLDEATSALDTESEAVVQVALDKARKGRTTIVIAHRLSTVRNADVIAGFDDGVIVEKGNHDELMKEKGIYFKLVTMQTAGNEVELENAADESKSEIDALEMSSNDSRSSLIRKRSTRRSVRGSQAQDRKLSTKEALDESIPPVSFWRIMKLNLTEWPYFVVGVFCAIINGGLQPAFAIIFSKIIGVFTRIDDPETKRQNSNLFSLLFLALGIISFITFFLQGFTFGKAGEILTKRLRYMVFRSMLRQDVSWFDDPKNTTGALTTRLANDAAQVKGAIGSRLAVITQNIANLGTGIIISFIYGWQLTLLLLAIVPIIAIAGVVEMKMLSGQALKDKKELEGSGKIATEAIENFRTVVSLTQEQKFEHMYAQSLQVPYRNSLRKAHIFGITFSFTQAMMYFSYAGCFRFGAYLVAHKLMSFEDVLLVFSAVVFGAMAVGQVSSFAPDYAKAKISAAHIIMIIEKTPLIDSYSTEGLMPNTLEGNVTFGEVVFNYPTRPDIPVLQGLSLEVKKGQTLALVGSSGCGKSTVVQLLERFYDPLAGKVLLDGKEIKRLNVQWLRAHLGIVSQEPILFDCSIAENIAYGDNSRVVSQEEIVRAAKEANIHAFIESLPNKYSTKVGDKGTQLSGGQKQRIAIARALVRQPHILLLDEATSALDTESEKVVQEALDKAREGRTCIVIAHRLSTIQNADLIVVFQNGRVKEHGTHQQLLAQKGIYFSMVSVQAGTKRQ

[3] = molecular target: T1, Broad substrate specificity ATP-binding cassette transporter ABCG2; test: Inhibition of ABCG2 over-expressed in human MCF7/Topo cells at 7 to 10 uM by flow cytometric-based mitoxantrone efflux assay relative to fumitremorgin C; assay type: cell-based
Procedure, shortened: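 MCF-7/Topo cells, 1 × 10^6/mL, loaded 30 min at 37 °C with 20 µM mitoxantrone plus compound, then 1 h efflux in drug-free medium; flow cytometry. Maximal inhibition = effect at highest tested concentration (7 or 10 µM) relative to 10 µM fumitremorgin C (100%, ice-kept sample); geometric mean fluorescence.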

[4] = molecular target: T3, ATP-binding cassette sub-family C member 2 (Homo sapiens, UniProt Q92887); test: Inhibition of ABCC2 overexpressed in MDCK cells […] up to 50 uM by flow cytometric-based chloromethylfluorescein-diacetate accumulation assay; assay type: cell-based; details: dog
T3 sequence (Q92887 whole entry): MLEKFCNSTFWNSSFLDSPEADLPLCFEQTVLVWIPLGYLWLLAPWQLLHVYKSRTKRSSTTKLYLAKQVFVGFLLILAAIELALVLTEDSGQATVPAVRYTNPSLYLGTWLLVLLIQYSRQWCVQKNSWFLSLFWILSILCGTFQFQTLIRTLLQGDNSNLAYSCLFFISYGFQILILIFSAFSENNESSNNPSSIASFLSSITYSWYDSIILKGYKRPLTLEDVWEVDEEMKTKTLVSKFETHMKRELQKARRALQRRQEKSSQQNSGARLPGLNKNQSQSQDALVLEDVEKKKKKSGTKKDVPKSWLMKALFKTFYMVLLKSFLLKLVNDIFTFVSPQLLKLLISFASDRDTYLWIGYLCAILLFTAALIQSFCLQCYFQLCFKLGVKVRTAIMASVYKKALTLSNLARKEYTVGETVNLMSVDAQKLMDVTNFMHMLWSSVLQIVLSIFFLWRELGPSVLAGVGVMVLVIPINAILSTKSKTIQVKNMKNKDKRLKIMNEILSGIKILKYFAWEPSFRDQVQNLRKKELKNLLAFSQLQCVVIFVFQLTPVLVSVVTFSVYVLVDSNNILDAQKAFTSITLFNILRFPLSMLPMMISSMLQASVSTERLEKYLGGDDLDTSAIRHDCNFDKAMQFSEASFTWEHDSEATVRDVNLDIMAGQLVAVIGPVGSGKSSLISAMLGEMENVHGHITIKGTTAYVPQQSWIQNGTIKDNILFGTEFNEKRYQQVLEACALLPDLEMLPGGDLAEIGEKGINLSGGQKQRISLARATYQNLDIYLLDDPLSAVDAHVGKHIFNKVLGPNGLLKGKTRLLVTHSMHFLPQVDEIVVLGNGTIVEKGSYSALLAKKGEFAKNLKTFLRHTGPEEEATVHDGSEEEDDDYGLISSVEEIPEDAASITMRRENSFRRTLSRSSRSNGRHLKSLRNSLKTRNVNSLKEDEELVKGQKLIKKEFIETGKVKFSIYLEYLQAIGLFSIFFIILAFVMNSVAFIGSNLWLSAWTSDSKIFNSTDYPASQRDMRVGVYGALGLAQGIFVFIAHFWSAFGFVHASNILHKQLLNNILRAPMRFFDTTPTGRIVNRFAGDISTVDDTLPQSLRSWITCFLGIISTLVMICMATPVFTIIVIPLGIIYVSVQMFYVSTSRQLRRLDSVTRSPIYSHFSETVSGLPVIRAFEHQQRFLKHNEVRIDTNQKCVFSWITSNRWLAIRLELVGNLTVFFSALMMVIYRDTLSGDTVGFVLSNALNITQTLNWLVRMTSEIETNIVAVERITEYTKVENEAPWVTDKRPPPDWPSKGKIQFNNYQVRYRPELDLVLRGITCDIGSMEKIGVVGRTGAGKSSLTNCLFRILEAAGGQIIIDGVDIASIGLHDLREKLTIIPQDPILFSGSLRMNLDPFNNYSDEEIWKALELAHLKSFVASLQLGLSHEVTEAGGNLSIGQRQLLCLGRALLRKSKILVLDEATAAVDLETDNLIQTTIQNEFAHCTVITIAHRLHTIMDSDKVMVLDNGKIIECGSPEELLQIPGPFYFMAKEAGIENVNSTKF

[5] = Cytotoxicity against ABCG2 negative human U373MG cells by chemosensitivity assay; assay type: ADME, cell-based; details: u-373mg atcc
Procedure, shortened: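 Proliferating ABCG2/ABCB1-nonexpressing U-373 MG glioblastoma cells (EMEM, 5% FCS, 37 °C, 5% CO2) seeded in 96-well plates, medium replaced after 2-3 days with drug or vehicle (1000-fold feed solutions); 16 wells per concentration. Cells fixed with glutardialdehyde at various times, stained with crystal violet, absorbance 578 nm; corrected T/C and cytocidal effect calculated.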

[6] = test system: MCF7; test: Cytotoxicity against ABCG2 positive topotecan-resistant human MCF7 cells up to 100 nM by chemosensitivity assay
[7] = molecular target: T3, ATP-binding cassette sub-family C member 2; test: Inhibition of ABCC2 overexpressed in MDCK cells […] by flow cytometric-based chloromethylfluorescein-diacetate accumulation assay; assay type: cell-based
[8] = test system: MCF7; test: Potentiation of ABCG2 positive topotecan-induced cytotoxicity in topotecan-resistant human MCF7 cells at 100 nM by chemosensitivity assay
[9] = molecular target: T4, ABCB1 (Homo sapiens, UniProt P08183); test: (§1) Inhibition of ABCB1 overexpressed in human KBv1 cells at 10 uM by flow cytometric-based calcein-AM efflux assay; assay type: cell-based; details: KBv1 cells overexpressing ABCB1, probe calcein-AM
T4 sequence (P08183 whole entry): as the sequence (P08183 whole entry) above
Procedure, shortened: (§2)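 Done on KBv1 cells (ABCB1-overexpressing KB subclone), maintained in DMEM with 10% FCS and 270 ng/mL vinblastine. Intracellular calcein fluorescence from calcein-AM was measured by flow cytometry in the presence of test compound.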

[10] = test system: MCF7; test: Cytotoxicity against ABCG2 positive topotecan-resistant human MCF7 cells up to 500 uM by chemosensitivity assay; assay type: functional, cell-based
Procedure, shortened: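 MCF-7/Topo cells (ABCG2-overexpressing, kept in EMEM with 5% FCS and 0.55 µM topotecan) were seeded into 96-well plates and grown 2-3 days. Test compound alone was then given under permanent exposure, against vehicle, with 16 wells per concentration. Cells were fixed with glutardialdehyde at various times and stained with crystal violet. A578 was read and corrected T/C% calculated.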

[11] = molecular target: T4, ABCB1; test: Inhibition of ABCB1 overexpressed in human KBv1 cells at 100 uM by flow cytometric-based calcein-AM efflux assay; assay type: cell-based; details: KBv1 cells overexpressing ABCB1, probe calcein-AM; procedure, shortened: as §2
[12] = molecular target: T2, ATP-dependent translocase ABCB1; test: as §1; assay type: cell-based; details: kbv1, 10 µM; procedure, shortened: as §2

Structure (SMILES): COC(=O)c1ccc(C(=O)Nc2ccc(CCN3CCc4cc(OC)c(OC)cc4C3)cc2)cc1NC(=O)c1cnc2ccccc2n1
- IC50 [1]: 183 nM
- IC50 [2]: > 34000 nM
- inhibition (INH) [3]: 55%

Structure (SMILES): COc1ccc(C(=O)Nc2ccc(CCN3CCc4cc(OC)c(OC)cc4C3)cc2)cc1NC(=O)c1cnc2ccccc2c1
- Activity [4]: Not Active
- IC50 [1]: 317 nM
- IC50 [2]: > 6000 nM
- inhibition (INH) [3]: 63%

Structure (SMILES): COC(=O)c1ccc(C(=O)Nc2ccc(CCN3CCc4cc(OC)c(OC)cc4C3)cc2)cc1NC(=O)c1cnc2ccccc2c1
- Activity [4]: Not Active
- IC50 [1]: 119 nM
- Activity [5]: Toxic
- IC50 [2]: 9450 nM
- Activity [6]: Active
- inhibition (INH) [3]: 41%

Structure (SMILES): CCCCC/C=C\C\C=C/C=C/C=C/[C@@H](SC[C@@H](NC(=O)CC[C@H](N)C(=O)O)C(=O)NCC(=O)O)[C@@H](O)CCCC(=O)O [LEUKOTRIEN C4]
- IC50 [7]: < 150 nM

Structure (SMILES): COC(=O)c1ccc(C(=O)Nc2ccc(CCN3CCc4cc(OC)c(OC)cc4C3)cc2)cc1NC(=O)c1ccc2ccccc2n1
- IC50 [1]: 60 nM
- IC50 [2]: > 29000 nM
- inhibition (INH) [3]: 56%
- IC50 [7]: > 20000 nM
- Activity [8]: Active

Structure (SMILES): COc1cc2c(cc1OC)CN(CCc1ccc(NC(=O)c3ccc(C)c(NC(=O)c4cnc5ccccc5c4)c3)cc1)CC2
- IC50 [1]: 1990 nM
- IC50 [2]: > 15000 nM
- inhibition (INH) [3]: 52%
- IC50 [7]: > 50000 nM

Structure (SMILES): COc1cc(NC(=O)c2cnc3ccccc3c2)cc(C(=O)Nc2ccc(CCN3CCc4cc(OC)c(OC)cc4C3)cc2)c1
- Activity [4]: Not Active
- IC50 [1]: 977 nM
- IC50 [2]: > 15000 nM
- inhibition (INH) [3]: 43%

Structure (SMILES): COc1ccc2c3c([nH]c2c1)[C@H](CC(C)C)N1C(=O)[C@H](CCC(=O)OC(C)(C)C)NC(=O)[C@@H]1C3
- inhibition at 10 µM [9]: 1.6%
- Activity [10]: Active
- IC50 [7]: > 50000 nM
- Activity [8]: Active

Structure (SMILES): COC(=O)c1ccc(C(=O)Nc2ccc(CCN3CCc4cc(OC)c(OC)cc4C3)cc2)cc1NC(=O)c1cccnc1
- IC50 [1]: 1020 nM
- IC50 [2]: > 14000 nM
- inhibition (INH) [3]: 47%
- IC50 [7]: > 20000 nM

Structure (SMILES): COC(=O)c1ccc(C(=O)Nc2ccc(CCN3CCc4cc(OC)c(OC)cc4C3)cc2)cc1NC(=O)c1cnc(C)cn1
- IC50 [1]: 552 nM
- IC50 [2]: > 57000 nM
- inhibition (INH) [3]: 44%
- IC50 [7]: > 20000 nM

Structure (SMILES): COc1cc2c(cc1OC)CN(CCc1ccc(NC(=O)c3cccc4c(=O)c5cccc(OC)c5[nH]c34)cc1)CC2
- Activity [4]: Not Active
- inhibition (INH) [3]: 46%

Structure (SMILES): CN(C)C(=O)CCSC(SCCC(=O)O)c1cccc(/C=C/c2ccc3ccc(Cl)cc3n2)c1 (stereo unspecified) [MK-571]
- IC50 [7]: > 1000 nM

Structure (SMILES): COc1cc2c(cc1OC)CN(CCc1ccc(NC(=O)c3cc(OC)c(OC)cc3NC(=O)c3cnc4ccccc4c3)cc1)CC2
- Activity [4]: Not Active
- IC50 [1]: 916 nM
- inhibition (INH) [3]: 39%

Structure (SMILES): COc1ccc2c3c([nH]c2c1)[C@H](C=C(C)C)N1C(=O)[C@@H]2CCCN2C(=O)[C@@H]1C3 [FUMITREMORGIN]
- Activity [4]: Not Active
- IC50 [1]: > 11000 nM
- inhibition at 100 µM [11]: 22%
- inhibition at 10 µM [9]: 0.8%
- inhibition (INH) [3]: 100%

Structure (SMILES): COC(=O)c1ccc(C(=O)Nc2ccc(CCN3CCc4cc(OC)c(OC)cc4C3)cc2)cc1NC(=O)c1ccc2ncccc2c1
- IC50 [1]: 179 nM
- Activity [12]: Not Active
- inhibition (INH) [3]: 25%

Structure (SMILES): COC(=O)c1ccc(C(=O)Nc2ccc(CCN3CCc4cc(OC)c(OC)cc4C3)cc2)cc1NC(=O)c1cnccn1
- IC50 [1]: 632 nM
- IC50 [2]: > 20000 nM
- inhibition (INH) [3]: 38%
- IC50 [7]: > 50000 nM

Structure (SMILES): COc1cc2c(cc1OC)CN(CCc1ccc(NC(=O)c3cc(NC(=O)c4cnc5ccccc5c4)c(OC)c(OC)c3)cc1)CC2
- Activity [4]: Not Active
- IC50 [1]: 858 nM
- IC50 [2]: > 17000 nM
- inhibition (INH) [3]: 36%
